Results taken from ChEMBL document CHEMBL2311344, “Development of an in vivo active, dual EP1 and EP3 selective antagonist based on a novel acyl sulfonamide bioisostere” (Bioorg Med Chem Lett, 2013).
Active and inactive are the calls of the source. The calls are words filed in the database; no cut-off is given here.

Experiments:
[1] = biological target: Prostaglandin E2 receptor EP4 subtype (Mus musculus, UniProt P32240); assay: Antagonist activity at mouse EP4 receptor
Method in brief: (§1)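 Affinity at mouse EP2, EP3 and EP4 is given as pKI. Signalling through mouse TP is given as pIC50. Mean ± SEM of at least three independent experiments, each run in triplicate.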

[2] = biological target: Prostaglandin E2 receptor EP2 subtype (Mus musculus, UniProt Q62053); assay: Antagonist activity at mouse EP2 receptor; method in brief: as §1
Chain of Prostaglandin E2 receptor EP2 subtype (Q62053 whole entry): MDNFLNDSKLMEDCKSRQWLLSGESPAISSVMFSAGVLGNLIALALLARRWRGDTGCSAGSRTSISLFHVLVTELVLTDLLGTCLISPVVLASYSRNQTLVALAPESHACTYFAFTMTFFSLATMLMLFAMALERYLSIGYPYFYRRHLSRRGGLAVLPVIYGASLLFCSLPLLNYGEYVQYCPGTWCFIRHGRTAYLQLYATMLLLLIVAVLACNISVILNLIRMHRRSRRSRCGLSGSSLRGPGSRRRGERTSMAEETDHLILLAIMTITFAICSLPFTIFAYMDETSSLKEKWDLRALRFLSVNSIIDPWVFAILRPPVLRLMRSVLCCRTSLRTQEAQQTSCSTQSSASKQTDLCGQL

[3] = biological target: T1, Prostaglandin E2 receptor EP3 subtype (Mus musculus, UniProt P30557); assay: Antagonist activity at mouse EP3 receptor; method in brief: as §1
T1 sequence (P30557 whole entry): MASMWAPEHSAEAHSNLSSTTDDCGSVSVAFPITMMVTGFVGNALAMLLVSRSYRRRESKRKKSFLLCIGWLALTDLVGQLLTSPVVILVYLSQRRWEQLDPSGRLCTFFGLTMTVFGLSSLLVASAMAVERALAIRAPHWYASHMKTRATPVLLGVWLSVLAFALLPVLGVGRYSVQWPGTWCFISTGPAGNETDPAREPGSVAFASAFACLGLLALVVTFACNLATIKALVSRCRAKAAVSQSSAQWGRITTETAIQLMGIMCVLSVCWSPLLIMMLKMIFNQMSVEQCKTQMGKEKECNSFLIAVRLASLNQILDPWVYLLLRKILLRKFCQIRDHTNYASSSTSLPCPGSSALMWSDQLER

[4] = biological target: T2, Thromboxane A2 receptor (Mus musculus, UniProt P30987); assay: Antagonist activity at mouse TP receptor; method in brief: as §1
T2 sequence (P30987 whole entry): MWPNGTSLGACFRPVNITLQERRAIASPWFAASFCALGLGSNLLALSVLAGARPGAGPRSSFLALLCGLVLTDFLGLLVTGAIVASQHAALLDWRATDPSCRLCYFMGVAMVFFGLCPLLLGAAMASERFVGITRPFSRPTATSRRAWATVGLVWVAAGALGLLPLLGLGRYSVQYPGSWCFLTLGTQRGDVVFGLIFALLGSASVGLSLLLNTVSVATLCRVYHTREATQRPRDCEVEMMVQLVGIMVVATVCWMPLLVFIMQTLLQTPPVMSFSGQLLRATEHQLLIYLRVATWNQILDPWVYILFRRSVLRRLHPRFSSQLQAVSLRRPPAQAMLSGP

[5] = biological target: T3, Prostaglandin E2 receptor EP1 subtype (Mus musculus, UniProt P35375); assay: Antagonist activity at mouse EP1 receptor expressed in CHOK1 cells assessed as inhibition of 17PTPGE2-induced calcium influx; type: functional, cell-based, CHO-K1
T3 sequence (P35375 whole entry): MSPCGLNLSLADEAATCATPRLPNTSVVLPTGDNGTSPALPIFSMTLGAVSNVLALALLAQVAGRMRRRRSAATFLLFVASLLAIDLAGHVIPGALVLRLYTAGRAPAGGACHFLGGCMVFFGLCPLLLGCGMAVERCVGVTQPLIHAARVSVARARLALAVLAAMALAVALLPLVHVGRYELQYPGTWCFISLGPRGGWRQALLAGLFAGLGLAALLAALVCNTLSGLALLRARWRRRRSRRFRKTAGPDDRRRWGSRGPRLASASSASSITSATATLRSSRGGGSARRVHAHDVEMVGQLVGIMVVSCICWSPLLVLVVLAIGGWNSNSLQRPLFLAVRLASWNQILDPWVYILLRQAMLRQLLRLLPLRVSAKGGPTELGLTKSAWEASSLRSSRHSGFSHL
Method in brief: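 CHOk1 cells expressing mouse EP1 were treated with six antagonist concentrations, then challenged with a concentration range of the EP1 agonist 17-phenyl-ω-trinor PGE2. pKD/KD came from transformed Schild regression of the concentration-response curves. Mean ± SEM of at least two independent experiments, each in duplicate.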

[6] = system: Plasma; assay: Fraction unbound in mouse plasma; type: ADME, cell-free
[7] = system: Mus musculus; assay: Tmax in mouse at 5 mg/kg, sc; type: ADME, organism-based; design: dose 5 mg/kg, route subcutaneous; conditions: in vivo
Method in brief: (§2)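 Subcutaneous dose of 5 mg/kg in mice (n = 3). Plasma sampled intermittently to build a concentration-time profile. Cmax, tmax and AUC were taken from that profile.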

[8] = Drug metabolism in mouse liver microsomes assessed as esterase-mediated sulfonamide hydrolysis; type: ADME, Microsome
[9] = Drug metabolism in mouse liver microsomes assessed as cytochrome P450-mediated benzylic oxidation; type: ADME, Microsome
[10] = system: Mus musculus; assay: Cmax in mouse at 5 mg/kg, sc; type: ADME, organism-based; design: dose 5 mg/kg, route subcutaneous; conditions: in vivo; method in brief: as §2
[11] = system: Mus musculus; assay: Antihypertensive activity in mouse assessed as 17PTPGE2-induced mean arterial pressure at 5 mg/kg, sc administered 2 hr prior to 17PTPGE2-challenge (reference value: 50.3 +/- 5.5 mmHg); type: functional, Artery; conditions: route subcutaneous
Method in brief: (§3)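 Mice were anesthetized, with the left common carotid artery and right jugular vein cannulated. Arterial pressure was recorded directly via the carotid catheter. Test agent or vehicle was given 5 mg/kg sc. After 2 h, an IV bolus went through the jugular catheter: 20 μg/kg 17-phenyl-ω-trinor PGE2 (EP1) or 10 μg/kg sulprostone (EP3). Read-out was change in MAP. n = 3 per group; two-tailed Student's t test.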

[12] = system: Mus musculus; assay: AUC in mouse at 5 mg/kg, sc; type: ADME, organism-based, Plasma; design: dose 5 mg/kg, route subcutaneous; conditions: in vivo; method in brief: as §2
[13] = system: Mus musculus; assay: Antihypertensive activity in mouse assessed as effect on phenylephrine-induced vasopressor activity at 5 mg/kg, sc administered 2 hrs prior to phenylephrine-challenge; type: functional, organism-based; design: dose 5 mg/kg
Method in brief: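 In the same anesthetized, carotid/jugular-cannulated mouse preparation, phenylephrine 10 μg/kg was given as an IV bolus 2 h after 5 mg/kg sc pretreatment. The change in arterial pressure served as the non-EP vasoconstriction control.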

[14] = Drug metabolism in mouse liver microsomes assessed as cytochrome P450-mediated methylene linker oxidation; type: ADME, Microsome
[15] = system: Mus musculus; assay: Antihypertensive activity in mouse assessed as sulprostone-induced mean arterial pressure at 5 mg/kg, sc administered 2 hr prior to sulprostone-challenge (reference value: 53.3 +/- 2.3 mmHg); type: functional, Artery; conditions: route subcutaneous; method in brief: as §3
[16] = Plasma clearance in mouse at 1 mg/kg, iv; type: ADME, organism-based; design: dose 1 mg/kg, route intravenous
Method in brief: (§4)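 Mice were dosed IV at 1 mg/kg or orally at 10 mg/kg. From plasma, the following were derived: systemic plasma clearance, Vss, t1/2 and oral bioavailability (%F).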

[17] = Volume of distribution at steady state in mouse at 1 mg/kg, iv; type: ADME, organism-based; design: dose 1 mg/kg, route intravenous; conditions: in vivo, read-out: Vdss
Method in brief: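 Mouse plasma pharmacokinetics after a single intravenous 1 mg/kg dose. Systemic plasma clearance and volume of distribution predicted at steady state were derived from the IV data. A separate oral arm at 10 mg/kg was used for bioavailability.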

[18] = Half life in mouse at 1 mg/kg, iv; type: ADME, organism-based; design: dose 1 mg/kg, route intravenous; conditions: in vivo
Method in brief: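 Single intravenous dose of 1 mg/kg given to mice. Half-life was derived from systemic plasma levels. Plasma clearance (CLp) and steady-state volume of distribution (Vss) came from the same study. A separate 10 mg/kg oral arm was run for bioavailability.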

[19] = Oral bioavailability in mouse at 10 mg/kg; type: ADME, organism-based; conditions: in vivo; method in brief: as §4
[20] = Drug metabolism in mouse liver microsomes assessed as esterase-mediated hydrolysis; type: ADME, Microsome
[21] = Drug metabolism in mouse liver microsomes assessed as cytochrome P450-mediated oxidation; type: ADME, Microsome
[22] = biological target: T4, Prostaglandin E2 receptor EP1 subtype (Mus musculus) (UniProt P35375); assay: Antagonist activity at mouse EP1 receptor expressed in CHOK1 cells assessed as inhibition of 17PTPGE2-induced calcium influx at >100 uM; type: functional, cell-based; conditions: CHO-K1
T4 sequence (whole entry): T3 sequence (P35375 whole entry)

Chain of Prostaglandin E2 receptor EP4 subtype (P32240 whole entry): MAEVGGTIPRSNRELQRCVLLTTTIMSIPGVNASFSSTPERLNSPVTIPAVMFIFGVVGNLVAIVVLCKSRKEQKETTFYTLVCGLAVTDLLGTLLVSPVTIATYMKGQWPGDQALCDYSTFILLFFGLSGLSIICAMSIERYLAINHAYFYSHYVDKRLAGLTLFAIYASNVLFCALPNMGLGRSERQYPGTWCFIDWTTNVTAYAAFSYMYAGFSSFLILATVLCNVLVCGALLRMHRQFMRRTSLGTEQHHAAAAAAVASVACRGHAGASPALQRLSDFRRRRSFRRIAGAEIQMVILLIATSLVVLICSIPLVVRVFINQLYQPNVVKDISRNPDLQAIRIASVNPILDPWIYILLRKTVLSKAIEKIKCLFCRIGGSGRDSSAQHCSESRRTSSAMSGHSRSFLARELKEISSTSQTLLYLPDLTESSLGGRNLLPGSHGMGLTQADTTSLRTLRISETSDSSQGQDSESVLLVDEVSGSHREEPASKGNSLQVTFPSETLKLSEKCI

| Ki [1] [nM] | Ki [2] [nM] | Ki [3] [nM] | pIC50 [4] | Kd ([5]; read-out: Kd) [nM] | Structure (SMILES) | further results |
| --- | --- | --- | --- | --- | --- | --- |
| > 1000 | > 1000 | 107 | < 6 | 40.7 | O=C(NS(=O)(=O)c1ccc(Cl)cc1)c1cccc(Cc2cc(Cl)ccc2OCc2ccc(Cl)cc2F)n1 | Fu [6]: 0.004; Tmax [7]: 2 h; Drug metabolism [8]: Active; Drug metabolism [9]: Active; Cmax [10]: 504 nM; Activity [11]: 27 mmHg; AUC [12]: 7.508 µM·h; Activity [13]: inactive; Drug metabolism [14]: Active; Activity [15]: 32 mmHg |
| > 1000 | > 1000 | > 1000 | < 6 | 1380 | CCC(C)NC(=O)c1cccc(Cc2cc(Cl)ccc2OCc2ccc(Cl)cc2F)n1 (stereo not drawn) | – |
| > 1000 | > 1000 | > 1000 | < 6 | 447 | CCN(CC)C(=O)c1cccc(Cc2cc(Cl)ccc2OCc2ccc(Cl)cc2F)n1 | – |
| > 1000 | > 1000 | > 1000 | < 6 | 2630 | NC(=O)c1cccc(Cc2cc(Cl)ccc2OCc2ccc(Cl)cc2F)n1 | – |
| > 1000 | > 1000 | 214 | < 6 | 302 | CC(C)CNC(=O)c1cccc(Cc2cc(Cl)ccc2OCc2ccc(Cl)cc2F)n1 | Fu [6]: 0.01; Drug metabolism [20]: Active; Drug metabolism [21]: Active |

The next lines start with the compound.

| Structure (SMILES) | Ki [1] [nM] | Ki [2] [nM] | Ki [3] [nM] | pIC50 [4] | Kd ([5]; read-out: Kd) [nM] | further results |
| --- | --- | --- | --- | --- | --- | --- |
| O=C(NC1CC2CCC1C2)c1cccc(Cc2cc(Cl)ccc2OCc2ccc(Cl)cc2F)n1 (stereo not drawn) | > 1000 | > 1000 | > 1000 | < 6 | 2190 | – |
| Cc1ccc(S(=O)(=O)NC(=O)c2cccc(Cc3cc(Cl)ccc3OCc3ccc(Cl)cc3F)n2)cc1 | > 1000 | > 1000 | > 1000 | < 6 | 214 | – |
| CC(C)(C)NC(=O)c1cccc(Cc2cc(Cl)ccc2OCc2ccc(Cl)cc2F)n1 | > 1000 | > 1000 | > 1000 | < 6 | 4360 | – |
| O=C(O)c1cccc(Cc2cc(Cl)ccc2OCc2ccc(Cl)cc2F)n1 | > 1000 | 1740 | > 1000 | – | 47.9 | Fu [6]: 0.005; clearance [16]: 59.2 mL/min/kg; Vd [17]: 0.9 L/kg; half-life [18]: 65 min; bioavailability [19]: 13.8% |
| O=C(NS(=O)(=O)c1ccc(Cl)c(Cl)c1)c1cccc(Cc2cc(Cl)ccc2OCc2ccc(Cl)cc2F)n1 | > 1000 | > 1000 | 66.1 | < 6 | 214 | – |
| O=C(NC1CCC1)c1cccc(Cc2cc(Cl)ccc2OCc2ccc(Cl)cc2F)n1 | > 1000 | > 1000 | > 1000 | < 6 | 912 | – |
| O=C(c1cccc(Cc2cc(Cl)ccc2OCc2ccc(Cl)cc2F)n1)N1CCCC1 | > 1000 | > 1000 | > 1000 | < 6 | 15800 | – |
| O=C(NCC1CC1)c1cccc(Cc2cc(Cl)ccc2OCc2ccc(Cl)cc2F)n1 | > 1000 | > 1000 | > 1000 | < 6 | 549 | – |
| O=C(NS(=O)(=O)c1cc(Cl)ccc1Cl)c1cccc(Cc2cc(Cl)ccc2OCc2ccc(Cl)cc2F)n1 | > 1000 | > 1000 | 204 | < 6 | 53.7 | Kd ([5]; read-out: pKd (converted)): 56.2 nM |
| CCCS(=O)(=O)NC(=O)c1cccc(Cc2cc(Cl)ccc2OCc2ccc(Cl)cc2F)n1 | > 1000 | > 1000 | > 1000 | < 6 | – | Activity [22]: inactive |
